Assay results as given in ChEMBL document CHEMBL4513216, “Probing the Open Global Health Chemical Diversity Library for Multistage-Active Starting Points for Next-Generation Antimalarials” (ACS Infect Dis, 2020).

Assay: Toxicity liver stage against HepG2, at 10uM
Format: cell-based
Set-up: test concentration 10 uM, cell line HepG2-A16-CD81EGFP
Conditions: human, HepG2-A16-CD81EGFP cells; read-out: INHIBITION
In short: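 Uninfected HepG2-A16-CD81EGFP cells, 3 × 10^3 per well, 1536-well, plated on prespotted compound at 10 μM final, parasite-free screening media added to match infected plates; puromycin 10 μM positive, DMSO 0.5% negative; run in parallel with 48 h PbLuc assay at 37 °C, 5% CO2; viability by CellTiter-Glo luminescence, normalized to controls.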

In order of rising cytotoxicity at 10 µM:
1. O=C(NCCc1cccs1)[C@H]1CO[C@H]2CCN(CC3CC3)C[C@H]2C1  -103%
2. CNC(=O)N1C[C@H]2N(c3ncccn3)CCC[C@@]2(C(=O)NCC2CC2)C1  -101%
3. CCN1C[C@@H](C(=O)O)[C@H](c2cccc(OC)c2)C1  -19%
4. CCn1c(C)cc(C(=O)NCc2ccc(CS(C)(=O)=O)cc2)c1C  -16.9%
5. CCCc1nc(C(=O)N2CCN(S(=O)(=O)CC)CC2)cs1  -14.5%
6. COC(=O)c1ccoc1CN(C)CC(=O)NC1CCS(=O)(=O)C1 (centres undefined)  -14.2%
7. CCN1Cc2cc(OC)ccc2N(CC(C)(C)O)CCC1=O  -12.2%
8. CCc1n[nH]c(C2CN(C(=O)c3nc(C)n4ccccc34)CCO2)n1 (centres undefined)  -11.2%
9. O=C(NC[C@H]1OC[C@@H](NCc2ccccc2)[C@@H]1O)Nc1ccc(F)cc1  -10.8%
10. CC(C)C(=O)NC1CCN(CCO)CC1  -8.84%
11. Cc1nnc(N2CCOC(Cn3cccn3)C2)c(C#N)c1C (centres undefined)  -8.47%
12. CC(C)c1cc(C2CCCN2C(=O)CN2C(=O)OC(C)(C)C2=O)no1 (centres undefined)  -7.71%
13. COc1cc(C(C)NCc2c[nH]nc2C)ccc1OCCO (centres undefined)  -7.47%
14. C=C(Cl)CN1CCC(C(=O)c2cc(F)ccc2F)CC1  -7.26%
15. O=C(Cc1csc(Cc2ccccn2)n1)NCCCN1CCCC1=O  -6.29%
16. CCc1nnsc1C(=O)N1CCN(CC(O)CC)CC1 (centres undefined)  -6.06%
17. O=C(NCCn1ccnc1)N1CCCC1c1ccsc1 (centres undefined)  -6.05%
18. COCC(NC(=O)c1ccoc1C)c1cccc(C(F)(F)F)c1 (centres undefined)  -5.95%
19. O=C(CCc1nnc(-c2ccccc2)o1)N1CCCC1c1ccccn1 (centres undefined)  -5.82%
20. Cc1ccc(C(=O)Nc2ccc(N3CCC(O)CC3)c(C#N)c2)s1  -5.71%
21. CSCCC1c2nc[nH]c2CCN1Cc1[nH]c2ccc(F)cc2c1C (centres undefined)  -5.65%
22. CC(NC(=O)N1CCc2ccccc21)c1nncn1C (centres undefined)  -5.3%
23. CC(=O)NCCc1ccc(C(=O)N2CCCC2c2cnn(C)c2)cc1 (centres undefined)  -4.74%
24. O=C(C1CCCCN1Cc1nc(-c2ccco2)no1)N1CCCC1 (centres undefined)  -4.64%
25. CC(C)NC(=O)Cc1cnc(-n2cccc2)s1  -4.6%
26. NC(=O)CSc1nnc2[nH]c(=O)c3c(n12)CCCC3  -4.44%
27. Cc1nc(CN2CCCC(c3cnccn3)C2)cs1 (centres undefined)  -4.18%
28. CCOC(=O)c1sc2ccsc2c1CNC(=O)C(C)OC (centres undefined)  -4.07%
29. NC(=O)c1csc(C(=O)N2CCCCC2Cn2cccn2)c1 (centres undefined)  -3.56%
30. COc1cc(C)cc(C(C(=O)O)N(C)Cc2ccon2)c1OC (centres undefined)  -3.41%
31. CCC(C)(C)NC(=O)CN(C)C(c1cccc(F)c1)c1ccccn1 (centres undefined)  -3.15%
32. CCN1C[C@@H]2[C@@H](OC)CCN(S(=O)(=O)c3ccccc3)[C@@H]2C1  -2.7%
33. COCCCNC(=O)CN(C)C(=O)c1cc(C)sc1C  -2.58%
34. O=c1c2cn[nH]c2nc(SCCN2CCCC2)n1-c1ccccc1  -2.03%
35. COc1ncc(CN2CCC3(CCCN(CC4CCC4)C3)C2)cn1 (centres undefined)  -1.95%
36. Cc1ccc2c(c1)OC(C)(C)CC2NC(=O)C1CCN(C)CC1 (centres undefined)  -1.71%
37. COCCOCC(=O)NC(C#N)c1ccccc1C (centres undefined)  -1.65%
38. CN(C)C(CNCc1nc(-c2ccsc2)no1)c1ccsc1 (centres undefined)  -1.63%
39. Cc1ccc2cccc(S(=O)(=O)N(C)CC3CCN(C)CC3)c2n1  -1.6%
40. CC(C)CCn1cc(C(C(=O)O)N2CCSCC2)cn1 (centres undefined)  -1.17%
41. Cc1oc(C(=O)Nc2ccccc2F)cc1S(N)(=O)=O  -1.07%
42. CCCc1nc(CN2CCN(Cc3noc(CCC)n3)CC2)no1  -0.914%
43. Cc1nc(Cn2c(=O)cnc3ccccc32)n(C)n1  -0.825%
44. CCC1CN(c2nnc(C)c(C)c2C#N)CCO1 (centres undefined)  -0.678%
45. NC(=O)N1CCC(NCc2cc(C(F)(F)F)ccc2Cl)CC1  -0.651%
46. Cc1noc(C)c1CCCNC(=O)Nc1cccc([S+](C)[O-])c1 (centres undefined)  -0.595%
47. Cc1nc2ccccc2n1CCNCc1cccc(C#N)c1  -0.591%
48. c1cn(CCn2cnnc2)c(-c2cc3n(n2)CCCNC3)n1  -0.309%
49. COCC(=O)N1CCC2(CCCN(Cc3ccc(Cl)cc3)CC2)CC1  -0.153%
50. COCCN1CCC2(CCC1=O)CN(C1CCOCC1)CCN2C (centres undefined)  0.0227%
51. Cc1nc(-c2ccccc2)sc1C(=O)NCCNc1ncccn1  0.273%
52. N#Cc1c(F)cccc1N1CCC(C(=O)Nc2nccs2)CC1  0.329%
53. COc1ccc(COCC(O)CNC(=O)c2cc(C)cc(C)c2)cc1 (centres undefined)  0.385%
54. Cc1noc(C)c1C(=O)N(C)C(C)c1ccncc1 (centres undefined)  0.66%
55. COc1ccc(C)cc1CSCCn1nc2ccccn2c1=O  1.03%
56. CCc1c(C)sc2nc3n(CCN4CCOCC4)nc(SC)n3c(=O)c12  1.09%
57. CC(CN(C)Cc1cccc(-n2cccn2)c1)C(F)(F)F (centres undefined)  1.55%
58. CC(C)c1nc2cc(NC(=O)Cn3ccc(=O)[nH]c3=O)ccc2o1  1.73%
59. O=C(CN1CC(c2nc(-c3ccco3)no2)C1)NCC1CCCO1 (centres undefined)  2.21%
60. CCc1cnc(N2CCCC(CCC(N)=O)C2)nc1 (centres undefined)  2.25%
61. CN(C)c1cncc(C2CCCN(c3cnccn3)C2)n1 (centres undefined)  2.45%
62. CCN(Cc1noc(C)n1)C(=O)CC1C(=O)NCCN1CC(C)(C)C (centres undefined)  2.78%
63. CC(=O)N1CCCC1CCc1ccc(Cl)nn1 (centres undefined)  3.39%
64. Cc1cc2[nH]cc(C(=O)N3CCCCC3c3ccc(F)cc3)c(=O)n2n1 (centres undefined)  4.19%
65. N#Cc1nccnc1N1CCC(c2nc(C(F)(F)F)c[nH]2)CC1  4.25%
66. CCn1cnc2c(c(Br)nn2C)c1=O  4.37%
67. COc1ccc2c(c1)C(=O)NC1(CC2)CCN(Cc2ccccn2)C1 (centres undefined)  4.51%
68. COCc1cccc(C(=O)N2CCN(C3=NCC(C)(C)S3)CC2)c1  4.65%
69. CN(Cc1ccc(-n2cncn2)cc1)Cc1ncc[nH]1  4.67%
70. Cc1cn[nH]c1C1CCCCN1C(=O)CCN1CCCCCC1 (centres undefined)  5.7%
71. COCCN(Cc1ccccn1)C(=O)C1CCCCCN1C (centres undefined)  6.32%
72. Cc1ccc(C)c(NCc2nc3n(n2)CCCCC3)c1  6.39%
73. CN(C1CCCN(c2ccccn2)C1)S(=O)(=O)N1CCOCC1 (centres undefined)  8.09%
74. COc1ccc(CNC(=O)NC(C)(CO)C2CC2)c(C(F)(F)F)c1 (centres undefined)  8.48%
75. Cc1cccc(C(=O)N2CCCC2c2c(C)n[nH]c2C)c1 (centres undefined)  8.58%
76. Cc1nn(C)c2cnn(Cc3ccc(C(=O)NCC4CCCO4)o3)c12 (centres undefined)  9.37%
77. CNc1[nH]nc(N)c1NC(=O)c1ccccc1  9.96%
78. COc1c(F)cc(NC(=O)N2CCC(CSC)C2)cc1F (centres undefined)  10.2%
79. O=C1CC2(CCN(C(=O)c3ccccn3)C2)Nc2ccccc2N1 (centres undefined)  10.9%
80. c1csc(-c2nc(CN3CCCC3Cn3cccn3)co2)c1 (centres undefined)  11.1%
81. Cc1ccc(CC(=O)NCC(Cc2ccc(F)cc2)C(N)=O)cn1 (centres undefined)  12%
82. COc1ccc(OCC(=O)NS(=O)(=O)c2ccc(Cl)s2)cc1  14.1%
83. CCN(CC(C)C#N)C(=O)CNc1cc(Cl)ccc1C(N)=O (centres undefined)  17.6%
84. COc1ccc(Br)cc1CN(C)c1nc2c(cnn2C)c(=O)[nH]1  48.1%
